Measured values taken from ChEMBL document CHEMBL4834447, “A gemcitabine-based conjugate with enhanced antitumor efficacy by suppressing HIF-1α expression under hypoxia” (Bioorg Med Chem, 2021).
Calls of active or inactive are those of the source. The calls are words filed in the database; no cut-off is given here.

Assays:
A549 [1] = test: Cytotoxicity against human A549 cells assessed as reduction in cell viability incubated for 72 hrs by MTT assay; type: functional, cell-based; settings: A549, 72 h
How it was run: (§1)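 In the MTT assay, logarithmic-phase cells were seeded at about 5 × 10⁴ cells/mL and preincubated 12 h. Cells were then exposed for 72 h at 37 °C under normoxia (20% O₂, 5% CO₂) to seven final concentrations, 1.25–80 μmol/L, diluted from DMSO stock. MTT (5 mg/mL) was added for 4 h, formazan was dissolved in DMSO, and absorbance was read at 570/630 nm. IC50 was calculated by the Bliss method; values are mean ± SD of three independent runs in duplicate.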

MCF7 [2] = test: Cytotoxicity against human MCF7 cells assessed as reduction in cell viability incubated for 72 hrs by MTT assay; type: functional, cell-based; settings: MCF7, 72 h; how it was run: as §1
A2780 [3] = test: Cytotoxicity against human A2780 cells assessed as reduction in cell viability incubated for 72 hrs by MTT assay; type: functional, cell-based; settings: A2780, 72 h; how it was run: as §1
L02 [4] = test: Cytotoxicity against human L02 cells assessed as reduction in cell viability incubated for 72 hrs by MTT assay; type: cell-based; settings: L02, 72 h; how it was run: as §1
A549 [5] = test: Cytotoxicity against human A549 cells assessed as reduction in cell viability incubated for 72 hrs in hypoxic condition by MTT assay; type: functional, cell-based; settings: A549, 72 h
How it was run: (§2)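 For the hypoxic MTT assay, cells were seeded at about 5 × 10⁴ cells/mL and preincubated 12 h under hypoxia (1% O₂, 5% CO₂, 94% N₂). They were then treated for 72 h at 37 °C with final concentrations of 1.25–80 μmol/L. MTT was added for 4 h and absorbance read at 570/630 nm. IC50 was obtained by the Bliss method; tests were repeated three times.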

A2780 [6] = test: Cytotoxicity against human A2780 cells assessed as reduction in cell viability incubated for 72 hrs in hypoxic condition by MTT assay; type: functional, cell-based; settings: A2780, 72 h; how it was run: as §2
L02 [7] = test: Cytotoxicity against human L02 cells assessed as reduction in cell viability incubated for 72 hrs in hypoxic condition by MTT assay; type: cell-based; settings: L02, 72 h
A2780 [8] = test: Induction of apoptosis in human A2780 cells assessed as viable cells at 0.5 uM incubated for 72 hrs by annexin-V-FITC and PI staining based flow cytometry analysis (reference value: 91.95 %); type: functional; settings: read-out: Activity
A2780 [9] = test: Induction of apoptosis in human A2780 cells assessed as early apoptotic cells at 0.5 uM incubated for 72 hrs by annexin-V-FITC and PI staining based flow cytometry analysis (reference value: 5.35 %); type: functional
A2780 [10] = test: Induction of apoptosis in human A2780 cells assessed as late apoptotic cells at 0.5 uM incubated for 72 hrs by annexin-V-FITC and PI staining based flow cytometry analysis (reference value: 1.71 %); type: functional
A2780 [11] = test: Induction of apoptosis in human A2780 cells assessed as necrotic cells at 0.5 uM incubated for 72 hrs by annexin-V-FITC and PI staining based flow cytometry analysis (reference value: 0.98 %); type: functional
A2780 [12] = test: Induction of apoptosis in human A2780 cells assessed as viable cells at 0.5 uM incubated for 72 hrs in hypoxic condition by annexin-V-FITC and PI staining based flow cytometry analysis (reference value: 81.05 %); type: functional; settings: read-out: Activity
A2780 [13] = test: Induction of apoptosis in human A2780 cells assessed as early apoptotic cells at 0.5 uM incubated for 72 hrs in hypoxic condition by annexin-V-FITC and PI staining based flow cytometry analysis (reference value: 9.74 %); type: functional
A2780 [14] = test: Induction of apoptosis in human A2780 cells assessed as late apoptotic cells at 0.5 uM incubated for 72 hrs in hypoxic condition by annexin-V-FITC and PI staining based flow cytometry analysis (reference value: 6.17 %); type: functional
A2780 [15] = test: Induction of apoptosis in human A2780 cells assessed as necrotic cells at 0.5 uM incubated for 72 hrs in hypoxic condition by annexin-V-FITC and PI staining based flow cytometry analysis (reference value: 3.04 %); type: functional
A2780 [16] = test: (§3) Downregulation of HIF-1alpha in human A2780 cells at 1 uM incubated for 24 hrs in hypoxia condition by Western blot analysis relative to control; type: functional
How it was run: (§4)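 A2780 cells were treated at the indicated concentrations for 24 h under hypoxia. They were lysed in Tris-Cl pH 6.8 buffer with SDS, glycerol, β-mercaptoethanol, PMSF and aprotinin, then centrifuged at 13000 rpm for 20 min at 4 °C. Proteins were resolved by SDS-PAGE and transferred to PVDF. Blots were probed for HIF-1α, p53 and GAPDH, with secondary antibody at 1:2000 for 1 h, and detected by chemiluminescence.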

A2780 [17] = test: Upregulation of p53 in human A2780 cells at 0.1 to 1 uM incubated for 24 hrs in hypoxia condition by Western blot analysis; type: functional, cell-based; settings: dose 0.1-1 µM; how it was run: as §4
A2780 [18] = test: Antitumor activity against human A2780 cells xenografted in BALB/c mouse assessed as reduction in tumor volume at 125 mg/kg, iv administered for 28 days and measured on day 28 relative to control; type: functional; design: scale not given: the % may be the effect or the level left; settings: time 28 day
How it was run: (§5)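 Female BALB/c nude mice, 5 weeks old, were implanted subcutaneously in the right armpit with 10⁷ A2780 cells in 0.1 mL PBS. At 100–150 mm³ (day 19) mice were randomized (5/group) and dosed by tail-vein injection once weekly for 4 weeks. GEM-5 was given in DMF:Tween 80:5% dextrose (10:2:88); vehicle controls received 5% dextrose. Volume was measured by caliper (V = AB²/2) every 3 days. Tumors were weighed after sacrifice, giving the tumor inhibitory rate.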

A2780 [19] = test: Antitumor activity against human A2780 cells xenografted in BALB/c mouse assessed as reduction in tumor growth at 125 mg/kg, iv administered for 28 days and measured on day 28 relative to control; type: functional; settings: 672 h, time 28 day, read-out: TGI; how it was run: as §5
[20] = Toxicity in BALB/c mouse xenografted with human A2780 cells assessed as effect on body weight at 125 mg/kg, iv administered for 28 days and measured on day 28; type: organism-based; settings: in vivo, 672 h, time 28 day
How it was run: (§6)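 The A2780 subcutaneous xenograft was set up in female BALB/c nude mice. Weekly i.v. tail-vein dosing ran for 4 weeks, starting at 100–150 mm³ tumor size (5 mice/group), with DMF:Tween 80:5% dextrose (10:2:88) as the formulation and a 5% dextrose vehicle control. Body weight was recorded every three days over 28 days.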

A2780 [21] = test: Induction of cell cycle arrest in human A2780 cells assessed as S phase at 0.5 uM incubated for 24 hrs by PI staining based flow cytometry analysis (reference value: 20.11 %)
A2780 [22] = test: Induction of cell cycle arrest in human A2780 cells assessed as G1 phase at 0.5 uM incubated for 24 hrs by PI staining based flow cytometry analysis (reference value: 75.23 %)
A2780 [23] = test: Induction of cell cycle arrest in human A2780 cells assessed as G2/M phase at 0.5 uM incubated for 24 hrs by PI staining based flow cytometry analysis (reference value: 4.66 %)
A2780 [24] = test: Induction of cell cycle arrest in human A2780 cells assessed as S phase at 0.5 uM incubated for 24 hrs in hypoxic condition by PI staining based flow cytometry analysis (reference value: 34.79 %)
A2780 [25] = test: Induction of cell cycle arrest in human A2780 cells assessed as G1 phase at 0.5 uM incubated for 24 hrs in hypoxic condition by PI staining based flow cytometry analysis (reference value: 56.83 %)
A2780 [26] = test: Induction of cell cycle arrest in human A2780 cells assessed as G2/M phase at 0.5 uM incubated for 24 hrs in hypoxic condition by PI staining based flow cytometry analysis (reference value: 8.38 %)
A549 [27] = test: Potency index, ratio of IC50 of GEM to IC50 of compound for cytotoxicity against human A549 cells assessed as reduction in cell viability incubated for 72 hrs by MTT assay; type: functional
How it was run: (§7)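 The fold value is the IC50 of gemcitabine divided by the compound's IC50. Both IC50s come from 72 h normoxic MTT assays (1.25–80 μmol/L, Bliss method, three independent runs).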

MCF7 [28] = test: Potency index, ratio of IC50 of GEM to IC50 of compound for cytotoxicity against human MCF7 cells assessed as reduction in cell viability incubated for 72 hrs by MTT assay; type: functional; how it was run: as §7
A2780 [29] = test: Potency index, ratio of IC50 of GEM to IC50 of compound for cytotoxicity against human A2780 cells assessed as reduction in cell viability incubated for 72 hrs by MTT assay; type: functional; how it was run: as §7
A2780 [30] = test: Downregulation of HIF-1alpha in human A2780 cells incubated for 24 hrs in hypoxia condition by Western blot analysis; type: functional, cell-based; settings: dose 0.1-1 µM; how it was run: as §4
A2780 [31] = test: Antitumor activity against human A2780 cells xenografted in BALB/c mouse assessed as reduction in tumor volume at 271 mg/kg, iv administered for 28 days and measured on day 28 relative to control; type: functional; design: scale not given: the % may be the effect or the level left; settings: time 28 day; how it was run: as §5
A2780 [32] = test: Antitumor activity against human A2780 cells xenografted in BALB/c mouse assessed as reduction in tumor growth at 271 mg/kg, iv administered for 28 days and measured on day 28 relative to control; type: functional; settings: 672 h, time 28 day, read-out: TGI; how it was run: as §5
A2780 [33] = test: Antitumor activity against human A2780 cells xenografted in BALB/c mouse assessed as reduction in tumor hypoxia at 271 mg/kg, iv administered for 28 days and measured on day 28 by DAPI staining based confocal microscopic analysis; type: functional, organism-based; settings: time 28.0 day
How it was run: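 Tumor sections from the weekly i.v.-dosed A2780 xenograft mice were stained for hypoxia with the pimonidazole kit. This used FITC anti-pimonidazole antibody (1:100) plus HRP rabbit anti-FITC secondary (1:100), with DAPI for nuclei. Green hypoxic areas were imaged by confocal microscopy. Three independent experiments were run.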

[34] = Toxicity in BALB/c mouse xenografted with human A2780 cells assessed as effect on body weight at 271 mg/kg, iv administered for 28 days and measured on day 28; type: organism-based; settings: in vivo, 672 h, time 28 day; how it was run: as §6
[35] = as §3; type: functional; how it was run: as §4

Row | SMILES | IC50 (A549 [1]) | IC50 (MCF7 [2]) | IC50 (A2780 [3]) | IC50 (L02 [4]) | IC50 (A549 [5]) | IC50 (A2780 [6]) | IC50 (L02 [7]) | viability at 0.5 µM (A2780 [8]) | Activity (A2780 [9]) | Activity (A2780 [10]) | Activity (A2780 [11]) | viability at 0.5 µM (A2780 [12]) | Activity (A2780 [13]) | Activity (A2780 [14]) | Activity (A2780 [15]) | Activity (A2780 [17]) | Activity (A2780 [18]) | inhibition in vivo at 125 mg/kg (A2780 [19]) | Activity [20] | Activity (A2780 [21]) | other results
1 | Cl.Nc1ccn([C@@H]2O[C@H](CO)[C@@H](O)C2(F)F)c(=O)n1 [GEMCITABINE HYDROCHLORIDE] | 2.31 µM | 6.35 µM | 1.25 µM | 11.9 µM | 14.7 µM | 1.38 µM | 4.51 µM | 51.6% | 5.02% | 34.42% | 8.98% | 53% | 25% | 19.51% | 2.44% | Dose-Dependent Effect | 29.37% | 69.7% | Non-Toxic | 51.54% | Activity (A2780 [16]): inactive; Activity (A2780 [22]): 42.51%; Activity (A2780 [23]): 5.95%; Activity (A2780 [24]): 60.08%; Activity (A2780 [25]): 37.21%; Activity (A2780 [26]): 2.7%
2 | Nc1ccn([C@@H]2O[C@H](COC(=O)CCC(=O)OCc3ccc(-c4nn(Cc5ccccc5)c5ccccc45)o3)[C@@H](O)C2(F)F)c(=O)n1 | 0.37 µM | 2.6 µM | 0.13 µM | 4.43 µM | 3.03 µM | 0.03 µM | 3.04 µM | 35.2% | 3.85% | 48.82% | 12.08% | 18% | 48.48% | 32.41% | 1.13% | Dose-Dependent Effect | 46.09% | 55.1% | Non-Toxic | 63.02% | Ratio IC50 (A549 [27]): 6.2; Ratio IC50 (MCF7 [28]): 2.4; Ratio IC50 (A2780 [29]): 9.6; Activity (A2780 [30]): Dose-Dependent Effect; Activity (A2780 [31]): 36.61%; inhibition in vivo at 271 mg/kg (A2780 [32]): 64.6%; Activity (A2780 [33]): Active; Activity [34]: Non-Toxic; Activity (A2780 [22]): 17.74%; Activity (A2780 [23]): 19.24%; Activity (A2780 [24]): 72.64%; Activity (A2780 [25]): 19.37%; Activity (A2780 [26]): 7.99%
3 | OCc1ccc(-c2nn(Cc3ccccc3)c3ccccc23)o1 | > 80 µM | > 80 µM | > 80 µM | > 80 µM | 25.6 µM | 20.4 µM | 26.6 µM | – | – | – | – | – | – | – | – | inactive | – | – | – | – | Activity [35]: 50%
